HNF4A DNA FP – change in binding of human HNF4A to DNA, primary screen, biochemical, fluorescence polarization, FITC-DNA; AID 1224865, 2016; 360,000 compounds, 0.3% hits; activity change, % at 10 µM; 1 h; in the data active = activity change above about 30%, passing the limit was not always enough
CSN deneddyl inh – inhibitors of CSN-mediated cullin deneddylation, primary screen, biochemical, fluorescence polarization, uHTS; COP9 signalosome complex subunit 5 (Homo sapiens), Q92905; Purified CSN, SCF-Nedd8-OG deneddylation; inhibition, % at 12.5 µM; 360,000 compounds, 0.38% hits; AID 651999, 2013;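 active = pattern-corrected inhibition above about 35%, with an unprinted fluorescence ratio check between 0.5 and 1.5, limit read from the data, passing the limit was not always enough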
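Schedule: reaction 90 min, room temperature / Assay system: HEK293T-derived human Csn5 enzyme / Input: Csn5 at 0.24 nM final / Measure: inhibition of Csn5 cleavage, % / Control set: substrate-only high control, full reaction low control / Technique: fluorescence polarization of the substrate / Buffer or medium: Tris/NaCl/DTT buffer, pH 7.5 / Reagent: SCFSkp2-Nedd8OG substrate at 10 nM final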
TPT1 inhibitor – Candida albicans TPT1 enzyme inhibitors, primary screen, biochemical, fluorescence polarization | tRNA 2'-phosphotransferase TPT1 (Candida albicans SC5314) | recombinant caTPT1, FP RNA substrate dephosphorylation | inhibition, % at 5 µM | 300,000 compounds, 0.81% hits | AID 1962, 2009;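 active = inhibition above the mean of all tested compounds plus 3 SD, set per screening campaign, cut at about 24% in these data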
Rpn11 block – Rpn11 (PSMD14) deubiquitinase inhibitors, primary screen, biochemical, fluorescence polarization, uHTS. human 26S proteasome, Ub4-pepOG fluorescence polarization; 20S core pre-blocked with epoxomicin. calls only at 20 µM. 360,000 compounds, 0.59% hits. AID 588493, 2011;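 active = inhibition at 20 µM, scaled to each plate's controls, above about 33%, limit read from the data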
CSN deneddyl val – Csn5 deneddylation inhibitors, confirmation, biochemical, fluorescence polarization, single concentration, SCF-Nedd8OG substrate | shares compounds with CSN deneddyl inh | Csn5 deneddylation of SCF-Nedd8OG, 90 min | inhibition, % at 16.6 µM | 540 compounds, 62% hits; in the data active = inhibition above about 50%
MMP-2 counter – MMP-2 protease inhibition counter-screen, confirmation, counter-screen for CSN deneddylation inhibitor project, biochemical, fluorescence, single concentration; inhibition, % at 16.6 µM; AID 720655, 2013; shares compounds with CSN deneddyl inh; recombinant MMP-2, FRET substrate fluorescence, 60 min; 540 compounds, 33% hits;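 active = corrected plate-normalized z-score of 5 or more, or -5 or less, or inhibition of 15% or more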
Target sequence (P08253 whole entry, looked up): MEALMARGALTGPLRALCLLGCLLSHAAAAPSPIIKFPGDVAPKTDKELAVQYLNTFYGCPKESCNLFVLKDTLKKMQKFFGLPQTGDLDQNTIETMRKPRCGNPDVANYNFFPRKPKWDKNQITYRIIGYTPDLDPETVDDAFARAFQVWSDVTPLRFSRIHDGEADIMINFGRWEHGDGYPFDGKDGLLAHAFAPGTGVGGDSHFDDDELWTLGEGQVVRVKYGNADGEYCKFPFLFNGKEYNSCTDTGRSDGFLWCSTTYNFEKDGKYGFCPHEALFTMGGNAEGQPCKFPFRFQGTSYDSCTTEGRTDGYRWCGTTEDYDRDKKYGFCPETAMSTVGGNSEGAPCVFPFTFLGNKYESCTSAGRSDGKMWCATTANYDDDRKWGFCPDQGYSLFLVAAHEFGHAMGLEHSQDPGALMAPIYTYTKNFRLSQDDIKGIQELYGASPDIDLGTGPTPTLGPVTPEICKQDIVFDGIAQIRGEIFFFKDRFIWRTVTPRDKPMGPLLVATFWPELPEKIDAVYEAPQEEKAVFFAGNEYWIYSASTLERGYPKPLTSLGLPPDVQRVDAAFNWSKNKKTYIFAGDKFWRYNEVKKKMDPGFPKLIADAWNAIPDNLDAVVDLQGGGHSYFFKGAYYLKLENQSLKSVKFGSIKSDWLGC
Thrombin cntr – counter-screen for CSN deneddylation inhibitors: bovine thrombin inhibition; inhibition, % at 16.6 µM; shares compounds with CSN deneddyl inh; bovine thrombin cleavage of Ub4-pepOG, fluorescence polarization; AID 720656; 540 compounds, 49% hits;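 active = inhibition at or above a set limit, with a fluorescence interference ratio between 0.5 and a set maximum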
HNF4a DNA conf – change in HNF4A binding to DNA, retest, confirmation, biochemical, fluorescence polarization, FITC-DNA | shares compounds with HNF4A DNA FP | 1 h | activity change, % at 12.5 µM | 210 compounds, 99% hits; call rule not given here
Large screens that a line does not name were inactive (follow-up assays come after a bar, where shown). Rows were chosen to be rich in hits. Some 1.5% of all compounds tested hit in one or more screens of this group.

C#CCOCCOCCOCCNc1nc(N2CCN(C(=O)CCCCCCCCCCNC(=O)[C@H](CCCCN)n3cc(CCO)nn3)CC2)nc(N2CCN(C(=O)CCCCCCCCCCNC(=O)[C@H](CCCCN)n3cc(CCCC(=O)O)nn3)CC2)n1	HNF4A DNA FP 48 | HNF4a DNA conf 66
O=C(O)c1cccc2c1C(=O)c1ccc(N3CCCCC3)cc1S2(=O)=O	HNF4A DNA FP 43 (not shown: TPT1 inhibitor, Rpn11 block) | HNF4a DNA conf 43
COc1cc(/C=C2\C(=N)N3N=CSC3=NC2=O)cc(Br)c1OC(=O)c1ccco1	HNF4A DNA FP 39 | HNF4a DNA conf 79
Cn1c(=O)oc2cc(S(=O)(=O)N3CCc4ccccc43)ccc21	none
Nc1ccc2c(c1)C(=O)C(=O)c1ccccc1-2	CSN deneddyl inh 51 | MMP-2 counter inactive | Thrombin cntr inactive
COc1ccc(OCCNc2cc(Cl)ccc2[N+](=O)[O-])cc1	HNF4A DNA FP 51, CSN deneddyl inh 47 (not shown: Rpn11 block) | HNF4a DNA conf 67
CCOC(=O)c1c(-c2ccc(C)cc2)csc1NC(=O)/C(C#N)=C/c1ccc(O)c(OC)c1	HNF4A DNA FP 55, CSN deneddyl inh 42 (not shown: TPT1 inhibitor, Rpn11 block) | HNF4a DNA conf 62
CCOC(=O)c1c(S(=O)(=O)NCC(=O)N2CCN(c3cccc(OC)c3)CC2)c(C)n(C)c1C	none
CN(C)c1ccc(/C=C2/C[N+](C)(C)C/C(=C/c3ccc(N(C)C)cc3)C2=O)cc1	CSN deneddyl inh 94 (not shown: TPT1 inhibitor, Rpn11 block) | CSN deneddyl val inactive | MMP-2 counter -41 | Thrombin cntr 114
COc1ccc(-c2cc(C(=O)Nc3cc(C)nn3-c3ccccc3)no2)cc1	none
CCCCNc1c(-c2cc3ccccc3o2)nc2nc(C)cc(C)n12	HNF4A DNA FP 45 (no result: TPT1 inhibitor, Rpn11 block) | HNF4a DNA conf 37
C#CCOCCOCCOCCNc1nc(N2CCN(C(=O)[C@H](CCCCN)n3cc(CN)nn3)CC2)nc(N2CCN(C(=O)[C@H](CCC(=O)O)n3cc([C@@H](N)CCCCN)nn3)CC2)n1	HNF4A DNA FP 92, CSN deneddyl inh 100 (no result: TPT1 inhibitor) | HNF4a DNA conf 123
Cc1ccc(C2=NOC(=O)/C2=C\C=C\c2ccccc2)cc1	CSN deneddyl inh 35 (no result: TPT1 inhibitor) | CSN deneddyl val 103 | MMP-2 counter inactive | Thrombin cntr inactive
O=C(NCc1ccccc1C(F)(F)F)c1cccc2c1C(=O)c1ccc(N3CCC(N4CCCCC4)CC3)cc1S2(=O)=O	CSN deneddyl inh 143 (not shown: TPT1 inhibitor, Rpn11 block) | CSN deneddyl val inactive | MMP-2 counter -45 | Thrombin cntr 46
Cc1cccc(-c2c3c(=O)n(C)c(=O)n(C)c3c3nnc4ccccc4n23)c1	HNF4A DNA FP 50 (not shown: TPT1 inhibitor, Rpn11 block) | HNF4a DNA conf 32
CC1(C(=O)NCCC(F)(F)F)Cc2c(-c3ccccc3)ccnc2O1 (centres undefined)	none (no result: TPT1 inhibitor)
Cc1ccc2nc(CSc3nnc(Cc4cccs4)n3C3CCCCC3)cc(=O)n2c1	none
CC1CCN(c2ccc3c(c2)S(=O)(=O)c2cccc(C(=O)NC[C@@H]4CCCO4)c2C3=O)CC1	HNF4A DNA FP 54 (not shown: TPT1 inhibitor, Rpn11 block) | HNF4a DNA conf 62
CCOC(=O)C1=C(C)N=c2sc(=Cc3cc(Cl)c(OCC(=O)O)c(Cl)c3)c(=O)n2C1c1cccc(OC)c1 (centres undefined)	HNF4A DNA FP 97, CSN deneddyl inh 64 (not shown: TPT1 inhibitor, Rpn11 block) | CSN deneddyl val inactive | MMP-2 counter inactive | Thrombin cntr 49
Cc1cc(/C=C2/C(=N)N3C(c4ccccc4)=CSC3=NC2=O)c(C)n1-c1ccc(Cl)cc1	none (no result: TPT1 inhibitor)
O=C1C(=O)c2ccc(-c3ccccc3)cc2-c2ccccc21	CSN deneddyl inh 57 | CSN deneddyl val inactive | MMP-2 counter inactive | Thrombin cntr inactive
CC1=C(C(=O)N(C(C)C)C(C)C)CC(CC(=O)NCC2CCCCC2)C(=O)N1Cc1ccc(C(C)(C)C)cc1 (centres undefined)	none (no result: TPT1 inhibitor, Rpn11 block)
NC(=O)c1ncn([C@@H]2O[C@H](CNCc3cc(Br)ccc3OCc3ccccc3)[C@@H](O)[C@H]2O)n1	none (no result: TPT1 inhibitor)
COc1cc(/C=C2/SC(=S)N(C)C2=O)ccc1OC(=O)c1ccco1	HNF4A DNA FP 49 | HNF4a DNA conf 37
C#CCOCCOCCOCCNc1nc(N2CCN(C(=O)C([C@@H](C)O)n3cc([C@@H](N)CCCCN)nn3)CC2)nc(N2CCN(C(=O)[C@H](CCCCN)n3cc([C@@H](N)[C@H](C)CC)nn3)CC2)n1 (some centres undefined)	HNF4A DNA FP 76, CSN deneddyl inh 85 (no result: TPT1 inhibitor) | HNF4a DNA conf 94
CCCC(C(=O)NCCC(C)C)N(Cc1ccccc1Cl)C(=O)c1snc(C(N)=O)c1N (centres undefined)	none
CC(O)CC(=O)OC[C@]12CC[C@H]3[C@@](C)(CC[C@H]4C(C)(C)CCC[C@]34C)[C@@H]1CC(C1=CC(=O)OC1O)O2 (some centres undefined)	CSN deneddyl inh 46 (no result: TPT1 inhibitor) | CSN deneddyl val inactive | MMP-2 counter inactive | Thrombin cntr inactive
COCCCN1C(=O)C2C(C(=O)Nc3cc(C)cc(C)c3)C3C=CC2(O3)C1C(=O)NC1CCCCC1 (centres undefined)	none
NC(=O)CC(NC(=O)Cc1ccc(Br)cc1)c1ccc(NC2CCCC2)c([N+](=O)[O-])c1 (centres undefined)	HNF4A DNA FP 50 (not shown: Rpn11 block) | HNF4a DNA conf 49
CC1CCN(C(=O)CCCNC(=O)Cn2cnc3sc4c(c3c2=O)CCCC4)CC1	none
CC1CCN(c2ccc3c(c2)S(=O)(=O)c2cccc(C(=O)NC4CC4)c2C3=O)CC1	HNF4A DNA FP 43 (no result: TPT1 inhibitor) | HNF4a DNA conf 36
COc1cc2nc(N3CCN(c4cc(C)ccc4C)CC3)nc(N)c2cc1OC	none
Cc1c(C)c2ccc(OCC(=O)Nc3cccnc3)c(C)c2oc1=O	none
CCC(C)NC(=O)c1cn(CC)c2ccc(S(=O)(=O)N3CCCCCC3)cc2c1=O (centres undefined)	none
COc1ccc(/C=C2\SC(=S)N(CCC(=O)NC3=NCCS3)C2=O)cc1OC	HNF4A DNA FP 53 (not shown: Rpn11 block) | HNF4a DNA conf 77
Oc1ccc(N=Nc2n[nH]c(-c3ccccc3)n2)cc1	none

High-throughput results: PubChem, several laboratories
